ALR H2O2 inh: blocks human ALR sulfhydryl oxidase activity; P55789; purified ALR, DTT oxidation, H2O2 HRP-luminol luminescence; inhibition, % (test concentration not listed); 290,000 compounds, 3.8% hits;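 active = mean replicate inhibition above about 79%, with every replicate also reaching it, limit read from the data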
Target sequence (P55789 whole entry, looked up): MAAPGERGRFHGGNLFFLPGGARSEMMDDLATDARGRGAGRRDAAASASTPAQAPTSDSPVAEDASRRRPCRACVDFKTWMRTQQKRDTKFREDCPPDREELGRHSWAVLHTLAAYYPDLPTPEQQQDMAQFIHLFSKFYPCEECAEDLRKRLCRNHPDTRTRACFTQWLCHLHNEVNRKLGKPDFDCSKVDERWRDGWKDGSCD
T cell HTS: T cell immune modulators affecting CD8 T cell-vesicle binding | 330,000 compounds, 0.068% hits | AID 2052 | 2C CD8+ T cell-vesicle binding, flow cytometry; hits give low values | response (vesicle binding), % at 7 µM;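 active = response, share of CD8 T cells binding vesicles, and their 90th percentile fluorescence all below set limits, cut at about 80% in these data, passing the limit was not always enough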;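 also: values below 100% mean blocked vesicle binding to the CD8+ T cells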
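Assay system – 2C mouse CD8+ T cells · Also added – QL9-loaded Drosophila micro-vesicles · Timing – Cell–vesicle co-incubation 1.5 h at 37 °C, staining 20 min on ice · Signal – flow cytometry of vesicle-bound cells · Measure – percent CD8+ FL2 mean versus row control · Controls – Peptide-free naked vesicles (low) and QL9 vesicles with 0.7% DMSO vehicle (high)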
Glyco luc inh: N-linked glycosylation inhibition; D54 ERlucT glycosylation luciferase reporter, 24 h; percent of 100 nM tunicamycin response; reporter increase, % at 12.5 µM; 360,000 compounds, 0.23% hits; AID 588692;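 active = mean luciferase reporter signal, scaled so untreated is 0 and the glycosylation-blocking control 100, at or above a set limit in every replicate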;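 also: luciferase carries N-glycosylation sites so blocking glycosylation raises the light; 0% = median of neutral control wells and 100% = median of 100 nM tunicamycin wells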
Numbers without * were called inactive; i = inactive; nt = no result given. This is one part of a sample in which hits are shown more often than they occur.

SMILES	ALR H2O2 inh	T cell HTS	Glyco luc inh
O=C1CSC(c2ccc(F)cc2)N1c1ccccc1F (stereo not given)	6	301	0
COc1ccc2c(c1)c(C(=O)N/N=C/c1ccc(Br)cc1)c(C)n2C	nt	795	16
Cc1ccc(NC(=O)/C=C/C(=O)O)c(NC(=O)c2ccccc2)c1	-5	642	0
CCOc1cccc(C(=O)Nc2ccc(N(CC)CC)cc2)c1	nt	501	7
COc1cc(/C=N/Nc2nc(N3CCCCC3)nc(N3CCCCC3)n2)ccc1OC(=O)c1ccco1	-1	205	nt
O=C(COC(=O)C1CC1)NC(=O)c1ccccc1	3	293	1
CCOC(=O)C1CCN(C(=O)CSc2c3c(nc4ccccc24)CCC3)CC1	-6	366	2
Cc1cccc(NC(=O)CSc2nccn2C)c1	100*	270	2
COc1ccc2nc(C)cc(SCC(=O)N/N=C/c3cccc4ccccc34)c2c1	0	300	5
COc1cc(C(=O)NCC2(N(C)C)CCCCC2)ccc1OCc1ccccc1	-7	141	-6
O=C(CC1C(=O)NCCN1Cc1ccccc1)NCCN1CCCCC1=O (stereo not given)	-17	441	2
CN(c1cccc(Cl)c1)S(=O)(=O)c1cccc(C(=O)Nc2nc3ccccc3[nH]2)c1	71	306	-5
Cc1ccc(OCC(=O)c2c(O)c3ccccc3oc2=O)cc1C	29	202	3
C=CCNC(=S)N1CCC(C(=O)c2ccc(Cl)cc2)CC1	-7	i	-1
COc1ccc(-n2nnnc2C(CCc2ccccc2)N2CCN(C/C=C/c3ccccc3)CC2)cc1 (stereo not given)	nt	nt	-8
Cc1nc2sccn2c(=O)c1S(=O)(=O)N1CCN(c2ccccc2)CC1	72	573	-1
CCN(CC(=O)NCc1cccs1)C(=O)c1ccc(-c2ccccc2F)o1	nt	237	0
N#C/C(=C\c1c(N2CCC(C(N)=O)CC2)nc2ccccn2c1=O)S(=O)(=O)c1ccc(Cl)cc1	-1	i	1
CC1CC(Nc2ccccc2)c2ccccc2N1C(=O)c1cccnc1 (stereo not given)	100*	788	2
COc1ccc(S(=O)(=O)Cc2ccc(C(=O)N3CCN(c4ccccc4F)CC3)o2)cc1	13	378	-2
O=C(CC1C(=O)NCCN1Cc1c(F)cccc1Cl)NCCCN1CCCC1=O (stereo not given)	-9	323	0
O=C(O)c1cccc(NC(=S)NC(NC(=O)c2ccccc2[N+](=O)[O-])C(Cl)(Cl)Cl)c1 (stereo not given)	3	75	-1
COc1ccc(NC2c3ncccc3C(=O)N2Cc2cccs2)cc1 (stereo not given)	96*	519	1
Cc1ccc(S(=O)(=O)N2CCC[C@H]2C(=O)NC2CCCCC2)cc1	nt	nt	0
COCCn1c(SCC(=O)Nc2ccc(C(N)=O)cc2)nc2c([nH]c3ccccc32)c1=O	99*	204	3
SMILES	ALR H2O2 inh	T cell HTS	Glyco luc inh
Cc1ccc2nccc(C(=O)N3CCCC(Nc4ccc(F)cc4)C3)c2c1 (stereo not given)	98*	293	2
O=C(CSCc1ccc(Cl)cc1)NCc1ccccn1	-6	154	1
COc1ccccc1-n1c(SCc2cc(=O)oc3cc(O)ccc23)nc2ccccc2c1=O	-9	189	-2
O=C(/C=C/c1ccc([N+](=O)[O-])s1)N1CCCCC1	nt	271	39*
CCC(=O)Nc1ccc(-c2csc(NNC(C)=O)n2)cc1	99*	160	1
CCN(CCCNC(=O)COc1cc(=O)n(C)c2ccccc12)c1ccccc1	98*	383	10
COC(=O)c1ccc(C(=O)Nc2nnc(-c3cccnc3)o2)cc1	31	366	nt
CC(Sc1ccc2c(c1)OCCO2)C(=O)Nc1ncc(Cl)cc1Cl (stereo not given)	99*	227	-3
C=CCn1c(SCC(=O)c2ccc(O)c(O)c2)nnc1-c1ccc(OC)cc1	91*	388	-2
Cc1cc(=O)n2nc(N3CCCC(C(=O)NCCCN4CC(C)CC(C)C4)C3)sc2n1 (stereo not given)	2	385	-1
Cc1ccc(NC(=O)CN2C(=O)S/C(=C/c3ccc(-c4cccc(C(=O)O)c4)o3)C2=O)cc1	nt	nt	-1
Cc1nc(NCCc2ccc(O)cc2)c2nnn(Cc3ccccc3)c2n1	2	220	2
Cc1ccc(N(CC(=O)NCc2ccccn2)S(=O)(=O)c2ccccc2)cc1C	-4	509	-2
CCCNC(=O)CS(=O)(=O)Cc1nc(-c2ccccc2C)oc1C	-20	500	2
CN(C)CCC(O)(c1ccccc1)c1ccccc1Cl (stereo not given)	nt	nt	1
COc1cc(CN(C(C)=O)c2ccccc2C(=O)O)ccc1[N+](=O)[O-]	nt	nt	1
COc1ccc(/C=C/c2cc(=O)c3cc(Cl)ccc3o2)cc1	97*	275	-2
O=C(Oc1ccc(-c2csnn2)cc1)c1cccs1	-7	732	0
CC[C@@H](C)[C@H](NC(=O)Cc1c(C)c2cc3c(C)coc3c(C)c2oc1=O)C(=O)O	98*	173	2
Cc1ccc(NC(=O)CN2CCN(CCN=CC3=C(O)CC(c4ccccc4)CC3=O)CC2)cc1 (stereo not given)	-25	400	1
O=C(/C=C/c1ccc([N+](=O)[O-])cc1)Nc1cccc(C(=O)Nc2ccccc2C(=O)O)c1	91*	124	-1
Cc1oc(-c2ccccc2Cl)nc1CSCC(=O)NC1CC1	98*	890	-3
CC1(C(=O)NS(=O)(=O)C2CC2)CCCN(C(=O)c2c(F)cccc2F)C1 (stereo not given)	nt	nt	0
CC1CCN(C(=O)CSc2nnc(CNC(=O)c3ccc(S(=O)(=O)N(C)C)cc3)o2)CC1	-7	145	1
Cc1nc2ccc(N)cc2s1	99*	606	1
SMILES	ALR H2O2 inh	T cell HTS	Glyco luc inh
CCCCCC(=O)Nc1ccc(-c2csc(N)n2)cc1	99*	109	-2
CC1(C(=O)NS(=O)(=O)c2ccc(F)cc2F)CCN1C(=O)c1cccc(F)c1 (stereo not given)	nt	nt	1
COC(=O)/C=C/c1ccc(OC(=O)OC)c(OC(=O)OC)c1	98*	374	0
COc1ccc2nc3cc(Cl)ccc3c(Nc3cc(C(C)C)c(O)cc3C)c2c1	0	581	-9
O=S(=O)(Nc1ccc(-c2csc(-c3ccccc3)n2)cc1)c1ccc(F)cc1	1	507	-4
COCCn1c(=S)[nH]c2sc3c(c2c1=O)CCC(C)C3 (stereo not given)	32	i	-1
COc1ccc(/C=C2\SC(=S)N(C(C)C(=O)NC3C=CS(=O)(=O)C3)C2=O)cc1 (stereo not given)	98*	318	-2
CCOc1ccc(-c2nc(CCl)cs2)cc1OC	99*	544	-2
Cn1c(=NC(=O)CS(=O)(=O)c2ccccc2)sc2cc(F)ccc21	nt	nt	1
CC(C)(C)c1ccc(Nc2n[nH]c3ccccc23)cc1	nt	nt	-17
Cc1cc(=O)n2cc(-c3ccccc3)nc2[nH]1	87*	200	3

Compound activity (PubChem)
